Data on 1 compound can be found in ChEMBL document CHEMBL2440047, “Design, synthesis, and structure-activity relationships of azolylmethylpyrroloquinolines as nonsteroidal aromatase inhibitors” (J Med Chem, 2013).

Series [1] deals with OVCAR-3. In words: Growth inhibition of estrogen-sensitive human OVCAR3 cells after 72 hrs by MTT assay. The settings on record: OVCAR-3, 72 h. It is filed as functional. In short, it runs like this: (§1)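 Cells were seeded at 8x10^3 per well and left 18 h at 37 °C, 5% CO2, then exposed 72 h to compound at several concentrations from 10 mM DMSO stocks (final DMSO ≤0.25%). Jurkat, RS4;11 and SEM were grown in RPMI-1640; H295R in DMEM-F12 with 2% FBS plus insulin-transferrin-selenium. Viability read by MTT.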
On the technique in general: Tetrazolium assays rely on reduction of a dye to a coloured formazan, in cell work by metabolically active cells.

In series [2] the target is T1, Aromatase (Homo sapiens, UniProt P11511).
T1 sequence (P11511 whole entry): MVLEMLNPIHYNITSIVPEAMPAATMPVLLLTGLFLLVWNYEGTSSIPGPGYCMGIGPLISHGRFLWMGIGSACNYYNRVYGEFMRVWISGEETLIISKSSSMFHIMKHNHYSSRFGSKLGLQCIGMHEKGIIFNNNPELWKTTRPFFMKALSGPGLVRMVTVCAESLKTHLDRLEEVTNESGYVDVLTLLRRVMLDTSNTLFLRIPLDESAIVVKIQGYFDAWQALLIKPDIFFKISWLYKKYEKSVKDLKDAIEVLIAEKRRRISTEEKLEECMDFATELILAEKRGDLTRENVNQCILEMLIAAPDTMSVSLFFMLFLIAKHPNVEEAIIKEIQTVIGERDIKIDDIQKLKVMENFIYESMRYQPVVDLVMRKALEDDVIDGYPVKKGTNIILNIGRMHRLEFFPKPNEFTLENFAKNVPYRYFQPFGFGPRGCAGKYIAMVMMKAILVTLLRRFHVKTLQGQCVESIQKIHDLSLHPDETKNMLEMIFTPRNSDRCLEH
Kind of series: Inhibition of CYP19 in human H295R cells using [1beta-3H(N)]-androst-4-ene-3,17-dione at 5 uM after 24 hrs by tritiated water release assay. Format: cell-based. In short, it runs like this: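 Cells were then incubated 2 h with 0.5 µM [1β-3H(N)]-androst-4-ene-3,17-dione. Read-out is tritiated water release, expressed as % of untreated cells. Means ± SEM of two independent experiments, each in triplicate.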

Series [3] relates to MCF7. Kind of series: Growth inhibition of estrogen-sensitive human MCF7 cells after 72 hrs by MTT assay. The settings on record: MCF7, 72 h. Format: functional. The gist of the method:
as §1

The subject of series [4] is MCF7. Kind of series: Cell cycle arrest in estrogen-sensitive human MCF7 cells after 24 hrs using propidium iodide staining by flow cytometry. It is filed as functional, cell-based. Background: In flow cytometry, cells or beads pass a laser one at a time.
Series [5] concerns HeLa. In words: Cell cycle arrest in non-estrogen-sensitive human HeLa cells after 24 hrs using propidium iodide staining by flow cytometry. Format: functional, cell-based.
The subject of series [6] is HT-29. Kind of series: Growth inhibition of non-estrogen-sensitive human HT-29 cells after 72 hrs by MTT assay. It is filed as functional. The note with it: HT-29, 72 h. In short, it runs like this: as §1
The test system of series [7] is NCI-H295R. In words: Growth inhibition of estrogen-sensitive human NCI-H295R cells after 72 hrs by MTT assay. Format: functional. The gist of the method: as §1
For series [8], the target named is T1, Aromatase. Kind of series: Inhibition of aromatase in human H295R cells using [1beta-3H(N)]-androst-4-ene-3,17-dione as substrate assessed as residual activity at 5 uM after 24 hrs by tritiated water release assay.
Series [9] concerns IGROV-1. In words: Growth inhibition of estrogen-sensitive human IGROV1 cells after 72 hrs by MTT assay. It is filed as functional. The note with it: IGROV-1, 72 h. The gist of the method: as §1
The subject of series [10] is HeLa. In words: Growth inhibition of non-estrogen-sensitive human HeLa cells after 72 hrs by MTT assay. Format: functional. The gist of the method: as §1
Series [11] deals with Jurkat. Kind of series: Growth inhibition of non-estrogen-sensitive human Jurkat cells after 72 hrs by MTT assay. It is filed as functional. The gist of the method: as §1
The nature of series [12]: Growth inhibition of non-estrogen-sensitive human SEM cells after 72 hrs by MTT assay. Format: functional. In short, it runs like this: as §1
Series [13] can be described thus: Growth inhibition of non-estrogen-sensitive human RS4:11 cells after 72 hrs by MTT assay. The settings on record: RS4-11, 72 h. Format: functional. The gist of the method:
as §1

Broadly, the GI50 is the concentration at which growth is held to half of that of the control. Lower therefore signals more potent growth inhibition.

Molecules are shown by their SMILES. Activity calls are given as the source filed them. The rule behind the calls is not given here.

As to `N#Cc1ccc(C(c2ccc(C#N)cc2)n2cncn2)cc1` [LETROZOLE], the GI50 in [1], in series [3], in series [6], in [7], in series [9] and in [10] was over 100 µM each time. In addition, the 50% growth inhibitory concentration (GI50) in [11], in series [12] and in [13] was over 100 µM in each case. Also, the “inhibition (INH)” value in [2] was “Active”. Besides, the Activity entry in series [4] and in series [5] was “inactive” throughout. Moreover, the activity at 5 µM in series [8] was determined as 32%.
